“Also recorded” adds a separate entry of the source. *1 amine or outer side, *2 acyl side, *3 side chain or, on linkers, in order; H or OH if unused. Where a SMILES comes first, the peptide text is derived from it. Bridges are numbered along the chain shown (N, C = ends). [ ]: non-standard residue; d: D form. The star is where a group is joined. hTyr(3S-OH,4S-OH,3'-OSO3H) = N[C@H](C(=O)O)[C@H](O)[C@@H](O)c1ccc(O)c(OS(=O)(=O)O)c1; Orn(4R-OH,5R-OH) = O=C([C@H](C[C@@H](O)[C@@H](O)N[*:3])N[*:1])[*:2]; Pro(3S-OH,4S-Me) = C[C@H]1CN[C@H](C(=O)O)[C@H]1O; X1 = CCCCCOc1ccc(-c2cc(-c3ccc(C(=O)*)cc3)no2)cc1; Gln(3R-OH) = NC(=O)C[C@@H](O)[C@H](N)C(=O)O; Hyp = O=C(O)[C@@H]1C[C@@H](O)CN1
How the values were obtained:
[1] = Safety and tolerability of repeat-dose micafungin in young infants; format: in vivo, human
Summary of the method: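 Multicentre open-label study: 7 mg/kg/day (≥1,000 g) or 10 mg/kg/day (<1,000 g) by 1-h IV infusion every 24 h for 4–5 days. Safety set: infants given ≥1 dose. Physical exams, haematology, serum chemistry and vital signs were taken at screening (≤72 h pre-dose) and until 72 h after the last dose. Investigators graded AEs for severity and drug relationship; treatment-emergent AEs counted through 72 h post-dose.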

[2] = febrile neutropenic pediatric patients, Phase I; cited from earlier work
[3] = Plasma pharmacokinetics of repeat-dose intravenous micafungin in young infants; format: in vivo, human; conditions: for AUC(0-t): log-linear method; for Vd: Vdss/wt
Summary of the method: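 Infants aged >48 h to day of life 120 with suspected candidaemia or invasive candidiasis got test compound by 1-h IV infusion every 24 h. Blood samples (50–100 μl; ≤500 μl total, away from infusion site) were taken around the day-4 dose: pre-dose, end of infusion, and 2–4, 8–12 and 20–24 h. Plasma was measured by LC-MS/MS (LLOQ 0.05 μg/ml). Analysis was non-compartmental: CLss = dose/AUC0–24, AUC by log-linear method, observed Tmax.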

[4] = infants weighing > 1,000 g, single dose 0.75, 1.5 or 3.0 mg/kg; cited from earlier work
[5] = adults, cited from earlier work
[6] = overall (7 and 10 mg/kg/day groups), day 4, n=12

CCCCCOc1ccc(-c2cc(-c3ccc(C(=O)N[C@H]4C[C@@H](O)[C@@H](O)NC(=O)[C@@H]5[C@@H](O)[C@@H](C)CN5C(=O)[C@H]([C@H](O)CC(N)=O)NC(=O)[C@H]([C@H](O)[C@@H](O)c5ccc(O)c(OS(=O)(=O)O)c5)NC(=O)[C@@H]5C[C@@H](O)CN5C(=O)[C@H]([C@@H](C)O)NC4=O)cc3)no2)cc1 [micafungin] (X1-[Orn(4R-OH,5R-OH)]T[Hyp][hTyr(3S-OH,4S-OH,3'-OSO3H)][Gln(3R-OH)][Pro(3S-OH,4S-Me)]; lactam 1-C)
Allergic or histamine-like reactions, infusion-related toxicity, nephrotoxicity or hepatotoxicity ([1]; 7 and 10 mg/kg/day): no instances
Changes in AST and ALT from baseline to post-treatment ([1]; 7 and 10 mg/kg/day): minimal
Renal toxicity / changes in hematology parameters ([1]; 7 and 10 mg/kg/day): no evidence of renal toxicity or significant changes in hematology parameters
Infants with AEs irrespective of causality ([1]; 7 and 10 mg/kg/day IV, ≥ 4 days, 12/13 infants): 92.3%
Deaths / discontinuations because of an AE ([1]; 7 and 10 mg/kg/day, 13 infants): No deaths occurred in this study and no patients withdrew prematurely from the study because of an AE; also recorded: No deaths or discontinuations from treatment occurred
Tolerability ([1]; doses of up to 10 mg/kg/day IV, ≥ 4 days, young infants): well tolerated
Infants with serious AEs ([1]; four infants of 13, two in each treatment group): 30.8%
Micafungin clearance in children 2–8 years relative to children ≥ 9 years of age [2]: 1.5–2.0 times higher
Median total body clearance adjusted for weight, lower in infants ≥ 1,000 g than in infants < 1,000 g ([3]; 7 mg/kg/day (≥ 1,000 g) vs 10 mg/kg/day (< 1,000 g)): 21%
AUC0–24 of a single infant (highest observed) ([3]; 7 mg/kg/day group, subject 4, weight 4.5 kg, single infant): 643.2 µg·h/mL
CLss/wt, median (range) ([3]; 7 mg/kg/day, IV, day 4, infants ≥ 1,000 g, n=6): 0.4 (0.2–0.6) ml/min/kg
Tmax, median (range) ([3]; 10 mg/kg/day, 1-h IV infusion, day 4, infants < 1,000 g, n=6): 1.1 (1.0–1.1) h
CLss/wt, median (range) ([3]; 10 mg/kg/day, IV, day 4, infants < 1,000 g, n=6): 0.6 (0.4–0.8) ml/min/kg
CLss, median (range) ([3]; 10 mg/kg/day, IV, day 4, infants < 1,000 g, n=6, dose/AUC0–24): 0.4 (0.2–0.5) ml/min
AUC(0-t) ([3]; human, plasma, iv, 7 mg/kg/day, AUC0–24, mean (SD), 7 mg/kg/day, 1-h IV infusion, day 4, infants ≥ 1,000 g, n=6, plasma, SD): 308 µg·h/mL
AUC(0-t) ([3]; human, plasma, iv, 7 mg/kg/day, AUC0–24, median (range), 7 mg/kg/day, 1-h IV infusion, day 4, infants ≥ 1,000 g, n=6, plasma): 258 µg·h/mL
clearance ([3]; human, plasma, iv, 7 mg/kg/day, CLss, mean (SD), 7 mg/kg/day, IV, day 4, infants ≥ 1,000 g, n=6, dose/AUC0–24, SD): 0.9 mL/min
clearance ([3]; human, plasma, iv, 7 mg/kg/day, CLss, median (range), 7 mg/kg/day, IV, day 4, infants ≥ 1,000 g, n=6, dose/AUC0–24): 0.7 mL/min
clearance ([3]; human, plasma, iv, 7 mg/kg/day, CLss/wt, mean (SD), 7 mg/kg/day, IV, day 4, infants ≥ 1,000 g, n=6, SD): 0.4 mL/min/kg
clearance ([3]; human, plasma, iv, 7 mg/kg/day, CLss/wt, median (range), 7 mg/kg/day, IV, day 4, infants ≥ 1,000 g, n=6): 0.45 mL/min/kg
Vd ([3]; human, plasma, iv, 7 mg/kg/day, mean (SD), 7 mg/kg/day, IV, day 4, infants ≥ 1,000 g, n=6, SD): 0.391 L/kg
Vd ([3]; human, plasma, iv, 7 mg/kg/day, median (range), 7 mg/kg/day, IV, day 4, infants ≥ 1,000 g, n=6): 0.341 L/kg
AUC(0-t) ([3]; human, plasma, iv, 10 mg/kg/day, AUC0–24, median (range), 10 mg/kg/day, 1-h IV infusion, day 4, infants < 1,000 g, n=6, plasma): 291 µg·h/mL
clearance ([3]; human, plasma, iv, 10 mg/kg/day, CLss, mean (SD), 10 mg/kg/day, IV, day 4, infants < 1,000 g, n=6, dose/AUC0–24, SD): 0.4 mL/min
clearance ([3]; human, plasma, iv, 10 mg/kg/day, CLss/wt, mean (SD), 10 mg/kg/day, IV, day 4, infants < 1,000 g, n=6, SD): 0.6 mL/min/kg
clearance ([3]; human, plasma, iv, 10 mg/kg/day, CLss/wt, median (range), 10 mg/kg/day, IV, day 4, infants < 1,000 g, n=6): 0.57 mL/min/kg
Vd ([3]; human, plasma, iv, 10 mg/kg/day, mean (SD), 10 mg/kg/day, IV, day 4, infants < 1,000 g, n=6, SD): 0.51 L/kg
Vd ([3]; human, plasma, iv, 10 mg/kg/day, median (range), 10 mg/kg/day, IV, day 4, infants < 1,000 g, n=6): 0.543 L/kg
AUC(0-t) ([3]; human, plasma, iv, AUC0–24, mean (SD), overall (7 and 10 mg/kg/day groups), day 4, n=12, plasma, SD): 308 µg·h/mL
AUC(0-t) ([3]; human, plasma, iv, AUC0–24, median (range), overall (7 and 10 mg/kg/day groups), day 4, n=12, plasma): 275 µg·h/mL
clearance ([3]; human, plasma, iv, CLss/wt, mean (SD), overall (7 and 10 mg/kg/day groups), day 4, n=12, SD): 0.5 mL/min/kg
Tmax ([3]; human, plasma, iv, Tmax, mean (SD), overall (7 and 10 mg/kg/day groups), day 4, n=12, SD): 1.2 h
Vd ([3]; human, plasma, iv, mean (SD), overall (7 and 10 mg/kg/day groups), day 4, n=12, SD): 0.45 L/kg
Vd ([3]; human, plasma, iv, median (range), overall (7 and 10 mg/kg/day groups), day 4, n=12): 0.503 L/kg
CLss/wt, median (range) [3, 6]: 0.5 (0.2–0.8) ml/min/kg
Tmax, median (range) [3, 6]: 1.1 (1.0–2.1) h
Micafungin clearance rate [4]: 0.65 mL/min/kg
Average AUC ([5]; 150-mg dose): 166.7 µg·h/mL
AUC values well tolerated [5]: < 600 µg·h/mL

Source: publication PMC2824925 (Clinical pharmacology and therapeutics, 2009)
